We go through 14 molecules from PubChem BioAssay.

Assay [1] can be described thus: Her2 expression decrease, cell viability multiplex – SKBR3 breast tumor cells, AlphaScreen, ATP viability, primary screen (AID 461;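 active = Her2 level under about 52% in both replicate screens, with viability over 70% of control, limit read from the data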;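 for Her2 level: lower value means less Her2 protein in the cells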;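 for viability: percent of carrier control wells set as 100% viability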). To be noted: SKBR3 Her2 protein level, 18-24 h, measured here: SKBR3 viability, ATP luminescence, at 10 µM. (Alpha assays give light when donor and acceptor beads are brought close together.)
The target of assay [2] is Receptor tyrosine-protein kinase erbB-2 (Homo sapiens) (UniProt P04626). The description is as above. To be noted: 18-24 h, at 10 µM, stronger effect = lower value.
Assay [3] is described as follows: reduced viability of SK-BR-3 breast cancer cells – cell-based, 24 h, human, pilot screen (AID 572;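 active = viability at or below 10% of carrier control in both of two separate runs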;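 note: compound exposure lasted between 18 and 24 h rather than exactly 24 h; 100% = carrier-treated control wells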). Conditions: SK-BR-3 viability, CellTiter-Glo luminescence, at 10 µM, stronger effect = lower value. (Cellular ATP, detected with luciferase, serves as a proxy for viable cell number.)
A short description of assay [4]: HUVEC growth inhibition – cell-based, human, primary screen (AID 575;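 active = viability at or below 30% in both replicate assays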;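 note: 100% = median of untreated cell wells with 0.1% DMSO on each plate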). To be noted: HUVEC proliferation, CellTiter-Glo luminescence, 72 h; at 10 µM; stronger effect = lower value. Put shortly: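 System – primary HUVEC, no more than 12 passages · Medium – Low-serum (2% FBS) EBM, supplemented · Times – 72 h exposure, 37 °C, 5% CO2, 30 min RT equilibration · Measured by – luminescent ATP assay · Read-out – % viability relative to median vehicle-well signal on each plate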

Assay [5] is described as follows: H69AR cell proliferation blockers – human, duplicate replicates, primary screen (AID 580;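 active = viability at or under a set limit in both replicates, limit being median viability minus 3 SD, cut at about 48% in these data, passing the limit was not always enough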;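 note: 100% = mean luminescence of untreated wells and 0% = no signal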). To be noted: H69AR lung tumor cells viability, ATP luminescence, 72 h; at 10 µM; stronger effect = lower value.
Assay [6] can be described thus: MRP1 drug-resistance reversers in H69AR cells – cell-based, doxorubicin co-treatment, pilot screen (AID 601). To be noted: CellTiter-Glo, 72 h, at 10 µM; for differential viability (reversal): stronger effect = higher value.
The nature of assay [7]: yeast transport mutant growth inhibition pilot in 384-well plates, post-Golgi transport modulator project (AID 636; in the data active = inhibition above about 31%). Conditions: absorbance 615 nm, about 18 h, stronger effect = higher value.
Assay [8] in a line: growth suppression of yeast trafficking mutant, preliminary HTS, modulators of trafficking downstream of Golgi apparatus project, 1536-format plate, OD 615 nm (AID 637; in the data active = inhibition above about 30%). Conditions: yeast transport mutant growth, absorbance 615 nm, 18 h; stronger effect = higher value.
[9] abbreviates: H69AR cells + 2 uM doxorubicin, measured here: viability with 2 uM doxorubicin, stronger effect = lower value.
[10] abbreviates: H69AR cells, compound alone cytotoxicity.

A word on the viability: it is a read-out of living cells in per cent, often relative to untreated cells. One may read the inhibition as the drop in the measured response relative to a control, in per cent.

Activity calls are given as the source filed them.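 Rule for the calls, unless noted: active = viability loss from added drug above about 55%, and viability with drug at most 40%, in both replicates (limit read from the data, passing the limit was not always enough); inconclusive = both conditions met in only one replicate; inactive = neither replicate meets both conditions.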 Peptide text beside a SMILES is read from it. * marks the point of attachment. Boc = CC(C)(C)OC(=O)*

Receptor tyrosine-protein kinase erbB-2 (Homo sapiens), sequence (P04626 whole entry, looked up): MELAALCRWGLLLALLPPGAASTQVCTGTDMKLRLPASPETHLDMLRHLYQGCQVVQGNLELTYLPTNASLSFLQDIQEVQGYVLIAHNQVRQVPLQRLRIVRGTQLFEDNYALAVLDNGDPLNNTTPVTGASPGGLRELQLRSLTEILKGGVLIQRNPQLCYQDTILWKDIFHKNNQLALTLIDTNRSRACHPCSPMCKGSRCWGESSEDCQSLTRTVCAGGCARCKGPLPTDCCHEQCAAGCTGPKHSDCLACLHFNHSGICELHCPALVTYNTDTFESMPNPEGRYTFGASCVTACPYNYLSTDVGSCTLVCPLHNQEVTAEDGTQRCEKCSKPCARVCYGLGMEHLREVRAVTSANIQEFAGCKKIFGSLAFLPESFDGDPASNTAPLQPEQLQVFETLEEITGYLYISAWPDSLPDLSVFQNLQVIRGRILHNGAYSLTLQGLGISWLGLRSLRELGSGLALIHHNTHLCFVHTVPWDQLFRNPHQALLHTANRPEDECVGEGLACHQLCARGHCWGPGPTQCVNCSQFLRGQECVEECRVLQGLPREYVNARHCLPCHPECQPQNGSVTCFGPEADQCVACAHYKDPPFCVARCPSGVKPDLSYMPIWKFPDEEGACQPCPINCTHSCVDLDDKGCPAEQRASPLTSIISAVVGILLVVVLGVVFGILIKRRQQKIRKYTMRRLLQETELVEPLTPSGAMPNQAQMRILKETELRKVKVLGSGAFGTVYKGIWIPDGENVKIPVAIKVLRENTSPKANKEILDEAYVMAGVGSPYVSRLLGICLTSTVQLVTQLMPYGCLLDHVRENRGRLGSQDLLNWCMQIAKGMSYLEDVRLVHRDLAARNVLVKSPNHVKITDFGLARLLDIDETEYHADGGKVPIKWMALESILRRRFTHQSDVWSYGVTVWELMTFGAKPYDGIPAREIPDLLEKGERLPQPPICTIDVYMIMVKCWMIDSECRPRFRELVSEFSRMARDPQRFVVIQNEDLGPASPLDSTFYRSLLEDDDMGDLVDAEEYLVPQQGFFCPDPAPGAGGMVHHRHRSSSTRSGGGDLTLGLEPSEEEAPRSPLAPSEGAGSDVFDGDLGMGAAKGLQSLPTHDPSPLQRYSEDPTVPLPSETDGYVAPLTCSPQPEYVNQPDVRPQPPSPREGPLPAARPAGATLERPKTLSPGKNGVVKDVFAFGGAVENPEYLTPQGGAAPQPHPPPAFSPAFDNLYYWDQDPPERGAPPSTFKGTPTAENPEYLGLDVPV

Take `COc1cc2c(cc1OC)C(C)N(C(=O)c1cc3n(n1)C(C(F)(F)F)CC(c1ccco1)N3)CC2` (stereo not given): the viability in assay [1] is 108%; in assay [3], 108% (inactive); in assay [4] it was 62% (inactive); in assay [5], 75% (inactive); in assay [6] (setting [9]), 89.3%; in assay [6] (setting [10]), 75%. Moreover, the Her2 level in assay [2] was 68.5% (inactive). In addition, the differential viability (reversal) in assay [6] (H69AR cells + 2 uM doxorubicin) is -14.3% (inactive). In addition, the inhibition in assay [7] was -6% (inactive); in assay [8], 4.26% (inactive).
With `CC(C)CC(NC(=O)OC(C)(C)C)C(=O)NC(C(=O)NC(C)C(N)=O)C(C)C` (stereo not drawn) (Boc-Leu-Val-Ala-NH2; configuration not given here), the viability in assay [1] was 102%; in assay [3], 102% (inactive); in assay [4], 94.2% (inactive); in assay [5] it was 112% (inactive); in assay [6] (setting [9]), 93%; in assay [6] (setting [10]) it was 112%. In addition, in assay [2], the Her2 level is 107% (inactive). The differential viability (reversal) in assay [6] (H69AR cells + 2 uM doxorubicin) is 19.3% (inactive). The inhibition in assay [7] was -4.27% (inactive); in assay [8], -3.23% (inactive).
Turning to `CCOc1cc(C(=O)NCc2ccncc2)cc(OCC)c1OCC`, the viability in assay [1] is 117%; in assay [3] it was 117% (inactive); in assay [4], 94.4% (inactive); in assay [5], 90.7% (inactive); in assay [6] (setting [9]), 87.7%; in assay [6] (setting [10]), 90.7%. Besides, the Her2 level in assay [2] is 92% (inactive). Moreover, in assay [6] (H69AR cells + 2 uM doxorubicin), the differential viability (reversal) is 2.97% (inactive). Further, the inhibition is -6.27% (inactive) in assay [7] and -4.76% (inactive) in assay [8].
As to `O=C1OCc2cc(NC(=O)C3CCCO3)ccc21` (stereo not given), the viability was 92.5% in assay [1]; 92.5% (inactive) in assay [3]; 101% (inactive) in assay [4]; 104% (inactive) in assay [5]; 105% in assay [6] (setting [9]); 104% in assay [6] (setting [10]). Also, in assay [2], the Her2 level is 122% (inactive). The differential viability (reversal) in assay [6] (H69AR cells + 2 uM doxorubicin) is -0.78% (inactive). For the same molecule, the figures for the inhibition in assay [7] and in assay [8] were 1.84% (inactive) and -1.83% (inactive), respectively.
As for `Cc1cccc(C(=O)N2CCC(n3nnc4cc(F)ccc43)CC2)c1`, the viability was 95% in assay [1]; 95% (inactive) in assay [3]; 92.6% (inactive) in assay [4]; 86.4% (inactive) in assay [5]; 90.4% in assay [6] (setting [9]); 86.4% in assay [6] (setting [10]). Further, in assay [2], the Her2 level was 113% (inactive). Besides, the differential viability (reversal) in assay [6] (H69AR cells + 2 uM doxorubicin) is -3.98% (inactive). Further, the results for the inhibition in assay [7] and in assay [8] were -3.21% (inactive) and 2.67% (inactive), respectively.
In the case of `Clc1ccc(SCCn2ccnc2)cc1`, the viability in assay [1] is 96%; in assay [3] it was 96% (inactive); in assay [4], 94.3% (inactive); in assay [5] it was 96.2% (inactive); in assay [6] (setting [9]) it was 84.3%; in assay [6] (setting [10]), 96.2%. Further, in assay [2], the Her2 level was 96% (inactive). Besides, in assay [6] (H69AR cells + 2 uM doxorubicin), the differential viability (reversal) was 11.8% (inactive). The figures for the inhibition in assay [7] and in assay [8] were -6.22% (inactive) and -10.2% (inactive), respectively.
Consider `Cc1ccc(/C(O)=C2\C(=O)C(=O)N(CCCN(C)C)C2c2ccccn2)cc1` (stereo not given), for which the viability is 101% in assay [1]; 101% (inactive) in assay [3]; 118% (inactive) in assay [4]; 104% (inactive) in assay [5]; 108% in assay [6] (setting [9]); 104% in assay [6] (setting [10]). The Her2 level in assay [2] is 93% (inactive). Moreover, in assay [6] (H69AR cells + 2 uM doxorubicin), the differential viability (reversal) is -4.14% (inactive). Besides, the results for the inhibition in assay [7] and in assay [8] were -1.84% (inactive) and 4.43% (inactive), respectively.
Regarding `O=C(c1ccc(Cl)cc1)C1CCN(C(=O)NC2CCCCC2)CC1`, the viability in assay [1] is 92%; in assay [3], 92% (inactive); in assay [4], 101% (inactive); in assay [5], 101% (inactive); in assay [6] (setting [9]) it was 87%; in assay [6] (setting [10]), 101%. For the same molecule, the Her2 level in assay [2] is 92% (inactive). In addition, in assay [6] (H69AR cells + 2 uM doxorubicin), the differential viability (reversal) was 14% (inactive). Moreover, the inhibition was -4.8% (inactive) in assay [7] and -7.26% (inactive) in assay [8].
As for `C=CCn1c(SCC(=O)O)nnc1-c1cccc(Cl)c1`, the viability is 116% in assay [1]; 116% (inactive) in assay [3]; 103% (inactive) in assay [4]; 109% (inactive) in assay [5]; 96.3% in assay [6] (setting [9]); 109% in assay [6] (setting [10]). In assay [2], the Her2 level is 107% (inactive). Moreover, in assay [6] (H69AR cells + 2 uM doxorubicin), the differential viability (reversal) was 12.6% (inactive). For the same molecule, the values for the inhibition in assay [7] and in assay [8] were -5.19% (inactive) and -3.67% (inactive), respectively.
On to `Cc1cccc(CS(=O)(=O)Cc2ccc(C(=O)NCC3CCCO3)o2)c1` (stereo not given), for which the viability in assay [1] was 85.5%; in assay [3], 85.5% (inactive); in assay [4], 114% (inactive); in assay [5], 94.7% (inactive); in assay [6] (setting [9]), 103%; in assay [6] (setting [10]), 94.7%. Also, the Her2 level in assay [2] is 108% (inactive). In addition, the differential viability (reversal) in assay [6] (H69AR cells + 2 uM doxorubicin) was -7.89% (inactive). For the same molecule, the results for the inhibition in assay [7] and in assay [8] were -2.89% (inactive) and -4.19% (inactive), respectively.
Take `CC(=O)Nc1ccc2c(c1)nc(CCNC(=O)c1ccccc1)n2C`: the viability in assay [1] was 90.5%; in assay [3], 90.5% (inactive); in assay [4], 110% (inactive); in assay [5] it was 102% (inactive); in assay [6] (setting [9]), 85.7%; in assay [6] (setting [10]), 102%. Also, in assay [2], the Her2 level is 89% (inactive). In addition, in assay [6] (H69AR cells + 2 uM doxorubicin), the differential viability (reversal) was 15.8% (inactive). The inhibition in assay [7] was -8.36% (inactive); in assay [8], -1.43% (inactive).
For `CC1=Nn2c(nnc2-c2cc(-c3ccccc3)n[nH]2)SC1`, the viability in assay [1] is 97.5%; in assay [3] it was 97.5% (inactive); in assay [4], 94.3% (inactive); in assay [5], 91.4% (inactive); in assay [6] (setting [9]), 84.4%; in assay [6] (setting [10]), 91.4%. Further, the Her2 level in assay [2] is 78% (inactive). Besides, in assay [6] (H69AR cells + 2 uM doxorubicin), the differential viability (reversal) is 7.02% (inactive). Also, the inhibition in assay [7] is -3.47% (inactive); in assay [8], 7.05% (inactive).
For `Cc1nnc(SCC(=O)N(C(C)C)C(C)C)nc1C`, the viability is 75.5% in assay [1]; 75.5% (inactive) in assay [3]; 95% (inactive) in assay [4]; 103% (inactive) in assay [5]; 93.2% in assay [6] (setting [9]); 103% in assay [6] (setting [10]). Further, in assay [2], the Her2 level was 88.5% (inactive). Moreover, the differential viability (reversal) in assay [6] (H69AR cells + 2 uM doxorubicin) was 10.3% (inactive). For the same molecule, the inhibition in assay [7] is -5.6% (inactive); in assay [8], -1.31% (inactive).
As for `c1cnc2c(SCc3ccc(-c4nnco4)cc3)cccc2c1`, the viability in assay [1] was 98.5%; in assay [3], 98.5% (inactive); in assay [4], 80.7% (inactive); in assay [5] it was 97.2% (inactive); in assay [6] (setting [9]), 85.2%; in assay [6] (setting [10]) it was 97.2%. The Her2 level in assay [2] was 101% (inactive). Further, the differential viability (reversal) in assay [6] (H69AR cells + 2 uM doxorubicin) is 12.1% (inactive). The values for the inhibition in assay [7] and in assay [8] were -2.03% (inactive) and -12.4% (inactive), respectively.
